{"data": "Experimental data pooled from the literature", "note": "Each line is one published result; the experiments were not run side by side."}
{"Compound": "COc1ccn2c(Nc3ccccc3F)c(-c3ccncn3)nc2c1", "sample": "aqueous buffer", "time": "24 h", "kinetic solubility": "163 µM"}
{"Compound": "CCc1cnc2c(c1)[C@@H](N1CCOc3c(cc(Cn4ccnc4)cc3-c3cn(C)nc3C(F)(F)F)C1=O)CCC2", "sample": "PBS", "time": "1 h", "pH": "pH 7.4", "kinetic solubility": "74 µM"}
{"Compound": "CCOC(=O)NS(=O)(=O)c1sc(CC(C)C)cc1-c1ccc2c(c1)CN(C(C)=O)C2", "sample": "aqueous buffer", "pH": "pH 7.4", "temperature": "37 °C", "kinetic solubility": "35 µM"}
{"Compound": "Cc1cc(Nc2ccc(S(F)(F)(F)(F)F)cc2)n2ccnc2n1", "sample": "simulated gastric fluid", "pH": "pH 2", "setting": "acidic", "kinetic solubility": "> 285 µM"}
{"Compound": "CC(=O)Nc1cc(Nc2cc(NC3CC3)n3ncc(C#N)c3n2)ccc1N1CCNCC1", "technique": "shake flask", "sample": "PBS", "time": "24 h", "pH": "pH 7.4", "temperature": "22 °C", "kinetic solubility": "52 µg/mL"}
{"Compound": "O=C1CCC(N2C(=O)c3cccc(NCCCCNC(=O)c4cccc(C#Cc5cc(NC(=O)Nc6ccnc(Cl)c6)ccn5)c4)c3C2=O)C(=O)N1 (stereo not drawn)", "sample": "PBS", "time": "24 h", "pH": "pH 7.4", "kinetic solubility": "< 1.56 µM"}
{"Compound": "CN[C@H]1CCCN(c2ccc(Nc3cc(NC4CC4)n4ncc(C#N)c4n3)cc2NC(C)=O)C1", "technique": "shake flask", "sample": "PBS", "time": "24 h", "pH": "pH 7.4", "temperature": "22 °C", "kinetic solubility": "54 µg/mL"}
{"Compound": "CCCCOC(=O)NS(=O)(=O)c1sc(CC(C)C)cc1-c1ccc2c(c1)CN(C(C)=O)C2", "sample": "aqueous buffer", "pH": "pH 7.4", "temperature": "37 °C", "kinetic solubility": "30 µM"}
{"Compound": "CNC(=O)[C@H](Cc1c[nH]cn1)NC(=O)CN(CCCc1ccccc1)CC(=O)OC", "sample": "PBS", "time": "24 h", "pH": "pH 7.4", "kinetic solubility": "179 µM"}
{"Compound": "CC(=O)Nc1cc(Nc2cc(NC3CC3)n3ncc(C#N)c3n2)ccc1N1CCC[C@H](O)C1", "technique": "shake flask", "sample": "PBS", "time": "24 h", "pH": "pH 7.4", "temperature": "22 °C", "kinetic solubility": "37 µg/mL"}
{"Compound": "COC(=O)[C@H](Cc1c[nH]cn1)NC(=O)CN(CC(=O)O)Cc1ccccc1", "sample": "PBS", "time": "24 h", "pH": "pH 7.4", "kinetic solubility": "154 µM"}
{"Compound": "CC(=O)Nc1cc(Nc2cc(NC3CC3)n3ncc(C#N)c3n2)ccc1N(C)C1COC1", "technique": "shake flask", "sample": "PBS", "time": "24 h", "pH": "pH 7.4", "temperature": "22 °C", "kinetic solubility": "0.9 µg/mL"}
{"Compound": "CNC(=O)[C@H](Cc1c[nH]cn1)NC(=O)CN(CC(=O)O)Cc1ccccc1", "sample": "PBS", "time": "24 h", "pH": "pH 7.4", "kinetic solubility": "151 µM"}
{"Compound": "C=CC(=O)Nc1cc(Nc2nccc(Nc3cc(Cl)c(F)cc3C(C)(C)O)n2)c(OC)cc1N1CC[C@@H](N(C)C)C1", "sample": "aqueous buffer", "pH": "pH 7.4", "kinetic solubility": "616 µM"}
{"Compound": "CC(=O)Nc1cc(Nc2cc(NC3CC3)n3ncc(C#N)c3n2)ccc1N[C@@H]1CCCOC1", "technique": "shake flask", "sample": "PBS", "time": "24 h", "pH": "pH 7.4", "temperature": "22 °C", "kinetic solubility": "2.4 µg/mL"}
{"Compound": "COC(=O)[C@H](Cc1c[nH]cn1)NC(=O)CN(CCCc1ccccc1)CC(=O)O", "sample": "PBS", "time": "24 h", "pH": "pH 7.4", "kinetic solubility": "199 µM"}
{"Compound": "CN[C@H]1CCN(c2ccc(Nc3cc(NC4CC4)n4ncc(C#N)c4n3)cc2NC(C)=O)C1", "technique": "shake flask", "sample": "PBS", "time": "24 h", "pH": "pH 7.4", "temperature": "22 °C", "kinetic solubility": "49 µg/mL"}
{"Compound": "CCCCOC(=O)NS(=O)(=O)c1sc(CC(C)C)cc1-c1ccc2c(c1)CN(C(C)=O)CC2", "sample": "aqueous buffer", "pH": "pH 7.4", "temperature": "37 °C", "kinetic solubility": "31 µM"}
{"Compound": "Cc1cc(Nc2ccc(C(F)(F)F)cc2)c2ccccc2n1", "sample": "PBS", "pH": "pH 6.5", "kinetic solubility": "83 µM"}
{"Compound": "O=C(O)CN(CCCc1ccccc1)CC(=O)N[C@H](CO)Cc1c[nH]cn1", "sample": "PBS", "time": "24 h", "pH": "pH 7.4", "kinetic solubility": "180 µM"}
{"Compound": "O=C(/C=C/c1cccnc1)NCCCCC1CCN(C(=O)c2ccccc2)CC1", "sample": "PBS", "time": "90 min", "pH": "pH 7.4", "kinetic solubility": "225 µM"}
